Sequences and labels used below:
B1: tRNA (parent)
chain: GUUCCGUUGGCGUAAUGGUAACGCGUCUCCCUCCUAAGGAGAAGACUGCGGGUUCGAGUCCCGUACGGAACG

This sample holds only a part of the variants without activity.

In this data set the parent is B1. Nature of the data set: yeast fitness relative to wild type (ratio to wild type); higher = fitter; tRNA-Arg(CCU), competitive growth, 37 C, YPD. An outline of the steps: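 Gene amplicons from the start population and from each of six end populations were read by 100-nucleotide paired-end sequencing. Those end populations came from pooled Saccharomyces cerevisiae strains carrying tRNA-Arg(CCU) gene variants at the native locus, competed in YPD at 37°C for 24 hours. Fitness relative to wild type was worked out from changes in genotype frequencies. Genotypes needed ≥ 100 starting reads, and estimates < 0.5 were set to 0.5.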
As to GUUCCGAUGGCGUAAUGGUAACGCGUCUCCCUCCUAAGGAGAAGACUGGCGGUUCGAGUCCUGUACGGAACG, the yeast fitness is at most 0.5. The value for GUUCCGAUGGCGUAAUGGUAACGCGUCUGCCUCCUAAGGAGAAGACUGCGGGUUCGAGUCCCGCACGGAACG was at most 0.5; that for GUUCCGAUGGCGUAAUGGUAACGCGUCUUCCUCCUAAGGAGAAGACUGCGGGUUCGAGUCCCGUACGGAACG was 0.67; that for GUUCCGAUGGCGUAAUGGUAACGCGUCUCCCUCCUAAGGAGAAGACUGGGGGUUCGAGUCCCGUAAGGAACG was at most 0.5. The value for GUUCCGAUGGCGUAAUGGUAACGCGUCUCCCUCCUAAGGAGAAGACUGGGGGUUCGAGUCCCGUACGGAACG was 0.779; that for GUUCCGAUGGCGUAAUGGUAACGCGUCUCCCUCCUAAGGAGAAGACUGAGGGUUCGAGUCCCGUACGGAACG was 0.634; that for GUUCCGAUGGCGUAAUGGUAACGCGUCUCCCUGCUAAGGAGAAGACUGCGGGUUCGAGUGCCAUACGGAACG was at most 0.5. For GUUCCGAUGGCGUAAUGGUAACGCGUCUCCCUCCUAAGGAGAAGACUGUGGGUUCGAGCCCGGUACGGAACG the value was at most 0.5; for GUUCCGAUGGCGUAAUGGUAACGCGUCUCCCUCCUAAGGAGAAGAGUGCGAGUUCGAGUCCCGUCCGGAACG, at most 0.5. As for GUUCCGAUGGCGUAAUGGUAACGCGUCUCCCUCCUAAGGAGAAGACUGAGGGUUCAAGUCCCGUACGGAACG, the yeast fitness turned out to be 0.594.

Turning to GUUCCGAUGGCGUAAUGGUAACGCGUUUCCCCCCUAAGGAGAAGACUGCGGGUUCGAGUCCCGUACGGAACG, the yeast fitness amounted to 0.575. GUUCCGAUGGCGUAAUGGUAACGCGUCUCCCUCCUAAGGAGAAGACUGCGGGUUGGAGUCCCGUACGGAACG: the yeast fitness is at most 0.5. The value for GUUCCGAUGGCGUAAUGGUAACGCGUCUCCCUACUAAGGAGAAGCCUGUGGGUUCGAGUCCCGUACGGAACG was at most 0.5; that for GUUCCGAUGGCGUAAUGGUAACGCGUCUCCCUCCUAAGGAGAAGAGUGCGGGUUCGAGUCCCGUCCGGAACG was 0.848; that for GUUCCGAUGGCGUAAUGGUAACGCGUCUCCCUCCUAAGGAGAAGAGUGCGGGUUCGAGUCCCGUUCGGAACG was 0.686. The value for GUUCCGAUGGCGUAAUGGUAACGCGUAUCCCUCCUAAGGAGAAGACUGCCGGUUCGAGUUCCGUACGGACCG was at most 0.5; that for GUUCCGAUGGCGUAAUGGUAACGCGUACCCCUCCUAAGGAGAAGACUGAGGGUUCGAGUCCCGUACGGAACG was 0.622; that for GUUCCGAUGGCGUAAUGGUAACGCGUCUCCCUCAUAAGGAGCAGACUGCGGGUUCGAAUCCCGUACGGAACG was at most 0.5. The value for GUUCCGAUGGCGUAAUGGUAACGCGUCUCCCUCCUAAGGAGAAGAGUGCGGGUUCGAGUCCCGUACGGAACG was 0.787.

Turning to GUUCCGAUGGCGUAAUGGUAACGCGUCUGCCUCCUCAGGAGAAGACUGCGGGUUCGAGUCCCGUACAGAACG, the yeast fitness is at most 0.5.

Regarding GUUCCGAUGGCGUAAUGGUAACGCGUCUCCCUCUUAAGGAGAAGACUGCGGGUUGGAGUCCCGUACGGAACG, the yeast fitness is at most 0.5. With GUUCCGAUGGCGUAAUGGUAACGCGUUUCCCUCCUAAGGAGAAGACUGCGGGUUCGAGUCCCGUACGGUACG, the yeast fitness came out at 0.691. With GUUCCGAUGGCGUAAUGGUAACGCGUCUCCCUCAUAAGGAGAAGACUGCGGGUUCGAGUCCCGUACGGAACG, the yeast fitness is 0.662. The value for GUUCCGAUGGCGUAAUGGUAACGCGUCUUCCUCAUAAGGAGAAGACUGCCGGUUCGAGUCCCGUCCGGAACG was at most 0.5. Regarding GUUCCGAUGGCGUAAUGGUAACGCGUCUCCCUCCUAAGGAGAAGACUGUGGGUUCGAGUCCGGUACGGAACG, the yeast fitness stood at 0.603. The value for GUUCCGAUGGCGUAAUGGUAACGCGUAUCCCUCCUAAGGAGAAGACUGCGGGUUCGAGUCCCGUACAGAACG was at most 0.5; that for GUUCCGAUGGCGUAAUGGUAACGCGUCUCCCUCGUAAGGCGAAGACUGCGGGUUCGUGUCCCGUACGGAACG was at most 0.5. For GUUCCGAUGGCGUAAUGGUAACGCGUAUGGCUCCUAAGGAGAAGACUGCGAGUUCGAGUCCCGUACGGAACG the value was 0.535. For GUUCCGAUGGCGUAAUGGUAACGCGUCUGCCUCCUAAGGAGAAGACUGCGGGUUCGAGUCCCGUACGGAUCG the value was at most 0.5; for GUUCCGAUGGCGUAAUGGUAACGCGUCUCCCUCGUAAGGAGAAGACUGCGGGUUCGAGUCCAGUACGGAACG, 0.696.

In the case of GUUCCGAUGGCGUAAUGGUAACGCGUCUCCCUCCUAAGGAGAAGAGUGCGGGUUCGAGUCCCGUACGGCACG, the yeast fitness was determined as 0.607. The value for GUUCCGAUGGCGUAAUGGUAACGCGUCUUCCUCCUACGGAGAAGACUGCGGGAUUGAGUACCGUACGGAACG was at most 0.5; that for GUUCCGAUGGCGUAAUGGUAACGCGUCUCCGUCCUAAGGAGAAGACUGCGGGUUCGAGUCCCGUACGGAACG was 0.78. For GUUCCGAUGGCGUAAUGGUAACGCGUCUCCCUCCUAAGGAGAAGACUGCGGGUUCGAGUGCCGUACCGAACG the value was at most 0.5; for GUUCCGAUGGCGUAAUGGUAACGCGUCUCUCUCCUAAGGAGAAGAUUGUGGGUUCGAGUCCCGUACGGAACG, at most 0.5; for GUUCCGAUGGCGUAAUGGUAACGCGUCUCCGUCCUAAGGAGAAGACUGCGGGUUCGAGUCCCGUACGGAUCG, at most 0.5. On to GUUCCGAUGGCGUAAUGGUAACGCGUCUCUCUCCUAAGGAGAAGACUGCCGGUUCGAGUCCCGUACGGAACG, for which the yeast fitness is at most 0.5.

Consider GUUCCGAUGGCGUAAUGGUAACGCGUCUACCUCCUAAGGAGAAGACUGCCGGUUCGAGUCCCGUACGGAACG, for which the yeast fitness is at most 0.5.

Source of the values: the RNAGym collection of RNA variant scans (doi:10.1126/science.aae0568).
